How the values were obtained:
Format in all cases: functional
A498 = test: Anticancer activity against human A498 cells; conditions: for CC50: read-out: LC50 (the source's name)
Summary of the method: (§1)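 NCI 60-human-tumour-cell-line panel. Selected analogues were first run at one dose, then some were carried into multi-dose testing. GI50 (50% growth inhibition), TGI (total growth inhibition) and LC50 (50% cell kill) were read as values interpolated where the dose–response curves cross these levels.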

MDA-MB-435 = test: Anticancer activity against human MDA-MB-435 cells; conditions: for CC50: read-out: LC50 (the source's name); summary of the method: as §1
RPMI-8226 [1] = test: Anticancer activity against human RPMI8226 cells; summary of the method: as §1
SK-MEL-5 = test: Anticancer activity against human SK-MEL-5 cells; conditions: for CC50: read-out: LC50 (the source's name); summary of the method: as §1
HCT-116 = test: Anticancer activity against human HCT116 cells; conditions: for CC50: read-out: LC50 (the source's name); summary of the method: as §1
SF-539 = test: Anticancer activity against human SF539 cells; conditions: read-out: LC50 (the source's name); summary of the method: as §1
IGROV-1 = test: Anticancer activity against human IGROV1 cells; conditions: for CC50: read-out: LC50 (the source's name); summary of the method: as §1
HCC 2998 = test: Anticancer activity against human HCC2998 cells; conditions: for CC50: read-out: LC50 (the source's name); summary of the method: as §1
NCI-H226 = test: Anticancer activity against human NCI-H226 cells; conditions: for CC50: read-out: LC50 (the source's name); summary of the method: as §1
SK-MEL-2 = test: Anticancer activity against human SK-MEL-2 cells; conditions: for CC50: read-out: LC50 (the source's name); summary of the method: as §1
Malme-3M = test: Anticancer activity against human MALME-3M cells; conditions: for CC50: read-out: LC50 (the source's name)
Summary of the method: (§2)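 Tested by the NCI in its 60-human-tumour-cell-line panel. Dose-response curves were run, and GI₅₀ (50% growth inhibition), TGI (total growth inhibition) and LC₅₀ (50% cell killing) were read as interpolated concentrations where the curves cross those levels.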

NCI-H460 = test: Anticancer activity against human NCI-H460 cells; summary of the method: as §1
OVCAR-8 = test: Anticancer activity against human OVCAR8 cells; conditions: for CC50: read-out: LC50 (the source's name); summary of the method: as §1
[2] = Anticancer activity against human Hs 578T cells; conditions: for CC50: read-out: LC50 (the source's name); summary of the method: as §1
NCI-H322M = test: Anticancer activity against human NCI-H322M cells; summary of the method: as §1
HL-60(TB) = test: Anticancer activity against human HL-60(TB) cells; summary of the method: as §2
MOLT-4 = test: Anticancer activity against human MOLT4 cells; summary of the method: as §1
HT-29 = test: Anticancer activity against human HT-29 cells; conditions: for CC50: read-out: LC50 (the source's name); summary of the method: as §1
T47D = test: Anticancer activity against human T47D cells; conditions: for CC50: read-out: LC50 (the source's name)
KM12 = test: Anticancer activity against human KM12 cells; summary of the method: as §1
SK-OV-3 = test: Anticancer activity against human SKOV3 cells; conditions: for CC50: read-out: LC50 (the source's name); summary of the method: as §1
SR = test: Anticancer activity against human SR cells; summary of the method: as §1
OVCAR-4 = test: Anticancer activity against human OVCAR4 cells; conditions: for CC50: read-out: LC50 (the source's name); summary of the method: as §1
DU-145 = test: Anticancer activity against human DU145 cells; conditions: for CC50: read-out: LC50 (the source's name); summary of the method: as §1
NCI-H522 = test: Anticancer activity against human NCI-H522 cells; summary of the method: as §1
PC-3 = test: Anticancer activity against human PC3 cells; conditions: for CC50: read-out: LC50 (the source's name); summary of the method: as §1
CCRF-CEM = test: Anticancer activity against human CCRF-CEM cells; summary of the method: as §1
MCF7 = test: Anticancer activity against human MCF7 cells; conditions: for CC50: read-out: LC50 (the source's name); summary of the method: as §1
LOX IMVI = test: Anticancer activity against human LOXIMVI cells; conditions: for CC50: read-out: LC50 (the source's name); summary of the method: as §1
SF-268 = test: Anticancer activity against human SF268 cells; conditions: for CC50: read-out: LC50 (the source's name); summary of the method: as §1
RPMI-8226 [3] = test: Cytotoxicity against human RPMI8226 cells assessed as cellular growth at 10 uM
Summary of the method: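 Single-dose screen run by the NCI across its 60-human-tumour-cell-line panel; growth recorded for each cell line.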

[4] = read-out: LC50 (the source's name)

SMILES: Cc1ccc(C(=O)Nc2c(NC(=O)CCl)ccc3c2C(=O)c2ccccc2C3=O)cc1
- GI50 (A498): 9.87 µM
- TGI (A498): 22.5 µM
- CC50 (A498): > 50 µM
- GI50 (MDA-MB-435): 5.73 µM
- TGI (MDA-MB-435): 19.5 µM
- CC50 (MDA-MB-435): > 50 µM
- GI50 (RPMI-8226 [1]): 1.35 µM
- LC50 (50% cell kill) (RPMI-8226 [1]): > 50 µM
- TGI (RPMI-8226 [1]): > 50 µM
- GI50 (SK-MEL-5): 0.83 µM
- TGI (SK-MEL-5): 1.53 µM
- CC50 (SK-MEL-5): 2.83 µM
- GI50 (HCT-116): 1.05 µM
- TGI (HCT-116): 2.46 µM
- CC50 (HCT-116): 9.32 µM
- CC50 (SF-539): 25.1 µM
- GI50 (IGROV-1): 5.6 µM
- TGI (IGROV-1): 17 µM
- CC50 (IGROV-1): > 50 µM
- CC50 (HCC 2998): 29.4 µM
- GI50 (NCI-H226): 8.81 µM
- TGI (NCI-H226): 20.8 µM
- CC50 (NCI-H226): 49.1 µM
- GI50 (SK-MEL-2): 1.34 µM
- TGI (SK-MEL-2): 4.4 µM
- CC50 (SK-MEL-2): > 50 µM
- GI50 (Malme-3M): 5.89 µM
- TGI (Malme-3M): 15.6 µM
- CC50 (Malme-3M): 41.1 µM
- GI50 (NCI-H460): 5.81 µM
- LC50 (50% cell kill) (NCI-H460): 34.1 µM
- TGI (NCI-H460): 14.1 µM
- GI50 (OVCAR-8): 3.32 µM
- TGI (OVCAR-8): 28.5 µM
- CC50 (OVCAR-8): > 50 µM
- GI50 [2]: 1.64 µM
- TGI [2]: 9.12 µM
- CC50 [2]: > 50 µM
- GI50 (NCI-H322M): 3.76 µM
- LC50 (50% cell kill) (NCI-H322M): 45.4 µM
- TGI (NCI-H322M): 13.7 µM
- GI50 (HL-60(TB)): 6.14 µM
- TGI (HL-60(TB)): 24.6 µM
- CC50 (HL-60(TB); [4]): > 50 µM
- GI50 (MOLT-4): 2.29 µM
- TGI (MOLT-4): 2.95 µM
- CC50 (MOLT-4; [4]): > 50 µM
- CC50 (HT-29): > 50 µM
- GI50 (T47D): 1.19 µM
- TGI (T47D): 4.04 µM
- CC50 (T47D): 46.3 µM
- GI50 (KM12): 5.56 µM
- LC50 (KM12): 28.3 µM
- TGI (KM12): 12.6 µM
- GI50 (SK-OV-3): 13.2 µM
- TGI (SK-OV-3): 35.9 µM
- CC50 (SK-OV-3): > 50 µM
- GI50 (SR): 1.59 µM
- LC50 (SR): > 50 µM
- TGI (SR): > 50 µM
- GI50 (OVCAR-4): 5.52 µM
- TGI (OVCAR-4): 12 µM
- CC50 (OVCAR-4): 25.9 µM
- GI50 (DU-145): 2.69 µM
- TGI (DU-145): 9.07 µM
- CC50 (DU-145): 23 µM
- GI50 (NCI-H522): 0.88 µM
- TGI (NCI-H522): 2.03 µM
- GI50 (PC-3): 6.54 µM
- TGI (PC-3): 15.4 µM
- CC50 (PC-3): 36.5 µM
- GI50 (CCRF-CEM): 2.54 µM
- TGI (CCRF-CEM): > 50 µM
- CC50 (CCRF-CEM; [4]): > 50 µM
- GI50 (MCF7): 1.12 µM
- TGI (MCF7): 4.95 µM
- CC50 (MCF7): > 50 µM
- GI50 (LOX IMVI): 0.78 µM
- TGI (LOX IMVI): 1.84 µM
- CC50 (LOX IMVI): 4.29 µM
- CC50 (SF-268): > 50 µM

SMILES: Cc1ccc(C(=O)Nc2c(NC(=O)CN3CCN(C)CC3)ccc3c2C(=O)c2ccccc2C3=O)cc1
- GI50 (A498): > 100 µM
- TGI (A498): > 100 µM
- CC50 (A498): > 100 µM
- GI50 (MDA-MB-435): 3.13 µM
- TGI (MDA-MB-435): > 100 µM
- CC50 (MDA-MB-435): > 100 µM
- GI50 (RPMI-8226 [1]): 3.25 µM
- LC50 (50% cell kill) (RPMI-8226 [1]): > 100 µM
- TGI (RPMI-8226 [1]): > 100 µM
- GI50 (SK-MEL-5): 1.94 µM
- CC50 (SK-MEL-5): > 100 µM
- GI50 (HCT-116): 3.08 µM
- TGI (HCT-116): > 100 µM
- CC50 (HCT-116): > 100 µM
- GI50 (IGROV-1): > 100 µM
- TGI (IGROV-1): > 100 µM
- CC50 (IGROV-1): > 100 µM
- GI50 (HCC 2998): 3 µM
- TGI (HCC 2998): > 100 µM
- CC50 (HCC 2998): > 100 µM
- GI50 (NCI-H226): > 100 µM
- TGI (NCI-H226): > 100 µM
- CC50 (NCI-H226): > 100 µM
- GI50 (SK-MEL-2): > 100 µM
- TGI (SK-MEL-2): > 100 µM
- CC50 (SK-MEL-2): > 100 µM
- CC50 (Malme-3M): > 100 µM
- GI50 (NCI-H460): 3.36 µM
- LC50 (50% cell kill) (NCI-H460): > 100 µM
- TGI (NCI-H460): > 100 µM
- GI50 (OVCAR-8): > 100 µM
- TGI (OVCAR-8): > 100 µM
- CC50 (OVCAR-8): > 100 µM
- GI50 [2]: > 100 µM
- TGI [2]: > 100 µM
- CC50 [2]: > 100 µM
- GI50 (NCI-H322M): > 100 µM
- LC50 (50% cell kill) (NCI-H322M): > 100 µM
- TGI (NCI-H322M): > 100 µM
- GI50 (HT-29): 3.09 µM
- TGI (HT-29): > 100 µM
- CC50 (HT-29): > 100 µM
- GI50 (T47D): 2.62 µM
- CC50 (T47D): > 100 µM
- LC50 (KM12): > 100 µM
- TGI (KM12): > 100 µM
- GI50 (SK-OV-3): > 100 µM
- TGI (SK-OV-3): > 100 µM
- CC50 (SK-OV-3): > 100 µM
- LC50 (SR): > 100 µM
- TGI (SR): 4.65 µM
- TGI (OVCAR-4): > 100 µM
- CC50 (OVCAR-4): > 100 µM
- GI50 (DU-145): > 100 µM
- TGI (DU-145): > 100 µM
- CC50 (DU-145): > 100 µM
- TGI (NCI-H522): > 100 µM
- CC50 (NCI-H522; [4]): > 100 µM
- TGI (PC-3): > 100 µM
- CC50 (PC-3): > 100 µM
- GI50 (MCF7): 3.13 µM
- TGI (MCF7): > 100 µM
- CC50 (MCF7): > 100 µM
- TGI (LOX IMVI): > 100 µM
- CC50 (LOX IMVI): > 100 µM
- TGI (SF-268): > 100 µM
- CC50 (SF-268): > 100 µM

SMILES: Cc1ccc(C(=O)Nc2ccc3c(c2NC(=O)c2ccc(C)cc2)C(=O)c2ccccc2C3=O)cc1
- Activity (RPMI-8226 [3]): 101.77%

Reference: ChEMBL document CHEMBL1926565, “Synthesis, antiproliferative activities and telomerase inhibition evaluation of novel asymmetrical 1,2-disubstituted amidoanthraquinone derivatives” (Eur J Med Chem, 2012)
